Source: ChEMBL document CHEMBL1146519, “Acaricidal activity of tonka bean extracts. Synthesis and structure-activity relationships of bioactive derivatives” (J Nat Prod, 2003)

What follows are compounds tested on Dermatophagoides pteronyssinus (assay: Pesticidal activity against Dermatophagoides pteronyssinus after 24 hrs).
Format: functional, organism-based
How it was run: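 D. pteronyssinus reared on 90% yeast powder/10% beard shavings at 25 °C, 75% RH, dark. Compounds in absolute EtOH dried 24 h on 2 cm2 well bottoms; rims glued. 100 mites per well, 24 h at 25 °C, 75% RH, dark. Dead = no movement when prodded. Abbott-corrected mortality; EC50 by linear regression. Seven 2-fold dilutions, 0.01–0.640 g/m2, triplicate, repeated after one week.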

Compared with `O=C(OCc1ccccc1)c1cc2ccccc2oc1=O`, `O=C(OCc1ccccc1)c1cc(=O)c2ccccc2o1` is higher in EC50: 0.28 g/m2 for the first, 0.495 g/m2 for the second.

Compared with `Cc1ccc2oc(=O)ccc2c1`, `O=c1ccc2ccccc2o1` [COUMARIN] is lower in EC50: 0.04 g/m2 for the first, 0.032 g/m2 for the second.

`O=C(OCc1ccccc1)c1cccc(O)c1` and `O=C(OCc1ccccc1)c1ccc(O)cc1` are the same in EC50: 0.495 g/m2 for the first, 0.495 g/m2 for the second.

Compared with `O=Cc1cc(C(=O)OCc2ccccc2)ccc1O`, `O=C(OCc1ccccc1)c1ccc(=O)oc1` [BENZYL COUMALATE] is higher in EC50: 0.242 g/m2 for the first, 0.495 g/m2 for the second.

`O=C(OCc1ccccc1)c1ccc2oc(=O)ccc2c1` and `O=C(OCc1ccccc1)c1cccc2oc(=O)ccc12` are the same in EC50: 0.495 g/m2 for the first, 0.495 g/m2 for the second.

`O=C(OCc1ccccc1)c1ccccc1` [BENZYL BENZOATE] and `O=C(OCc1ccccc1)c1ccccc1O` [BENZYL SALICYLATE] are the same in EC50: 0.025 g/m2 for the first, 0.025 g/m2 for the second.

First: O=C(/C=C/c1ccccc1)OCc1ccccc1 [BENZYL CINNAMATE]
Second: Oc1ccccc1CCCc1ccccc1 [CHALCANE]
The EC50 of the first is lower: 0.18 g/m2 for the first, 0.31 g/m2 for the second.

Going from `O=C1CCOc2ccccc21` [CHROMANONE] to `O=C1CC(c2ccccc2)Oc2ccccc21` (stereo unspecified) [FLAVANONE], the EC50 rises from 0.07 g/m2 to 0.09 g/m2.

Going from `O=c1ccoc2ccccc12` [CHROMONE] to `O=c1cc(-c2ccccc2)oc2ccccc12` [FLAVONE], the EC50 rises from 0.037 g/m2 to 0.5 g/m2.

`c1ccc(C2CCc3ccccc3O2)cc1` (stereo unspecified) [FLAVANE] was tested, and the EC50 was 0.15 g/m2.

`O=c1cc(O)c2ccccc2o1` [4-HYDROXYCOUMARINS] gave an EC50 of over 1.5 g/m2.
Compound `O=c1ccc2ccc(O)cc2o1` [UMBELLIFERONE] has an EC50 of over 1.5 g/m2.
